Laboratory results from ChEMBL document CHEMBL1140808, “Antiproliferative effects of dibenzocyclooctadiene lignans isolated from Schisandra chinensis in human cancer cells” (Bioorg Med Chem Lett, 2008).
pIC50: −log10 of the molar value. The source made the active and inactive calls. No cut-off for these calls is given here.

Experiments:
MDA-MB-231 = experiment: Antiproliferative activity against human MDA-MB-231 cells after 72 hrs by SRB assay; format: functional, cell-based; conditions: MDA-MB-231, 72 h
SK-HEP1 = experiment: Antiproliferative activity against human SK-HEP1 cells after 72 hrs by SRB assay; format: functional, cell-based; conditions: SK-HEP1, 72 h
SNU-638 = experiment: Antiproliferative activity against human SNU638 cells after 72 hrs by SRB assay; format: functional, cell-based
T47D = experiment: Antiproliferative activity against human T47D cells after 72 hrs by SRB assay; format: functional, cell-based
HCT-15 = experiment: Antiproliferative activity against human HCT15 cells after 72 hrs by SRB assay; format: functional, cell-based
K562 = experiment: Antiproliferative activity against human K562 cells after 72 hrs by MTT assay; format: functional, cell-based
A549 [1] = experiment: Antiproliferative activity against human A549 cells after 72 hrs by SRB assay; format: functional, cell-based
A549 [2] = experiment: Cell cycle arrest in human A549 cells assessed as accumulation at G0/G1 phase at 40 uM after 24 hrs; format: functional
Summary of the method: (§1)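 A549 human lung cancer cells exposed 24 h to the lignan over 3.75–60 µM. Cell cycle distribution measured by flow cytometry. The percentage of cells in each phase (G0/G1, S, G2/M, sub-G1) was derived by cell cycle modelling of the DNA histograms.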

A549 [3] = experiment: Cell cycle arrest in human A549 cells assessed as accumulation at G0/G1 phase at 60 uM after 24 hrs; format: functional; summary of the method: as §1
A549 [4] = experiment: Cell cycle arrest in human A549 cells assessed as accumulation at S phase at 5 uM after 24 hrs; format: functional; summary of the method: as §1
A549 [5] = experiment: Cell cycle arrest in human A549 cells assessed as accumulation at S phase at 10 uM after 24 hrs; format: functional; summary of the method: as §1
A549 [6] = experiment: Cell cycle arrest in human A549 cells assessed as accumulation at S phase at 20 uM after 24 hrs; format: functional; summary of the method: as §1
A549 [7] = experiment: Cell cycle arrest in human A549 cells assessed as accumulation at S phase at 40 uM after 24 hrs; format: functional; summary of the method: as §1
A549 [8] = experiment: Cell cycle arrest in human A549 cells assessed as accumulation at S phase at 60 uM after 24 hrs; format: functional; summary of the method: as §1
A549 [9] = experiment: Cell cycle arrest in human A549 cells assessed as accumulation at G2/M phase at 5 uM after 24 hrs; format: functional; summary of the method: as §1
A549 [10] = experiment: Cell cycle arrest in human A549 cells assessed as accumulation at G2/M phase at 10 uM after 24 hrs; format: functional; summary of the method: as §1
A549 [11] = experiment: Cell cycle arrest in human A549 cells assessed as accumulation at G2/M phase at 20 uM after 24 hrs; format: functional; summary of the method: as §1
A549 [12] = experiment: Cell cycle arrest in human A549 cells assessed as accumulation at G2/M phase at 40 uM after 24 hrs; format: functional; summary of the method: as §1
A549 [13] = experiment: Cell cycle arrest in human A549 cells assessed as accumulation at G2/M phase at 60 uM after 24 hrs; format: functional; summary of the method: as §1
A549 [14] = experiment: Cell cycle arrest in human A549 cells assessed as accumulation at subG1 phase at 5 uM after 24 hrs; format: functional; summary of the method: as §1
A549 [15] = experiment: Cell cycle arrest in human A549 cells assessed as accumulation at subG1 phase at 10 uM after 24 hrs; format: functional; summary of the method: as §1
A549 [16] = experiment: Cell cycle arrest in human A549 cells assessed as accumulation at subG1 phase at 20 uM after 24 hrs; format: functional; summary of the method: as §1
A549 [17] = experiment: Cell cycle arrest in human A549 cells assessed as accumulation at subG1 phase at 40 uM after 24 hrs; format: functional; summary of the method: as §1
A549 [18] = experiment: Cell cycle arrest in human A549 cells assessed as accumulation at subG1 phase at 60 uM after 24 hrs; format: functional; summary of the method: as §1
A549 [19] = experiment: Effect on cyclin D1 expression in human A549 cells after 24 hrs; format: functional, cell-based
Summary of the method: (§2)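 Protein levels measured by Western blot in A549 human lung cancer cells after 24 h exposure to a range of lignan concentrations.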

A549 [20] = experiment: Effect on cdk2 expression in human A549 cells after 24 hrs; format: functional, cell-based; summary of the method: as §2
A549 [21] = experiment: Effect on cdk4 expression in human A549 cells after 24 hrs; format: functional, cell-based; summary of the method: as §2
A549 [22] = experiment: Effect on cyclin A expression in human A549 cells at 60 uM after 24 hrs; format: functional, cell-based; summary of the method: as §2
A549 [23] = experiment: Effect on p27 expression in human A549 cells after 24 hrs; format: functional, cell-based; summary of the method: as §2
A549 [24] = experiment: Inhibition of human retinoblastoma protein phosphorylation in A549 cells after 24 hrs; format: cell-based; summary of the method: as §2
A549 [25] = experiment: Cell cycle arrest in human A549 cells assessed as accumulation at G0/G1 phase at 5 uM after 24 hrs; format: functional; summary of the method: as §1
A549 [26] = experiment: Cell cycle arrest in human A549 cells assessed as accumulation at G0/G1 phase at 10 uM after 24 hrs; format: functional; summary of the method: as §1
A549 [27] = experiment: Cell cycle arrest in human A549 cells assessed as accumulation at G0/G1 phase at 20 uM after 24 hrs; format: functional; summary of the method: as §1

Structure (SMILES): COc1cc2c(c(OC)c1OC)-c1c(cc3c(c1OC)OCO3)C[C@H](C)[C@](C)(O)[C@H]2OC(=O)c1ccccc1 [GOMISIN C]
- pIC50 (MDA-MB-231): 4.25
- pIC50 (SK-HEP1): 4.15
- pIC50 (SNU-638; Homo sapiens, SNU-638, 72 h): 4.35
- pIC50 (T47D; Homo sapiens, T47D, 72 h): 4.29
- pIC50 (HCT-15; Homo sapiens, HCT-15, 72 h): < 4.00
- pIC50 (K562; Homo sapiens, K562, 72 h): < 4.00
- pIC50 (A549 [1]; Homo sapiens, A549, 72 h): < 4.00

Structure (SMILES): COc1cc2c(c(OC)c1OC)-c1c(cc(OC)c(OC)c1OC)C[C@](C)(O)[C@@H](C)C2 [SCHIZANDRIN]
- pIC50 (MDA-MB-231): 4.21
- pIC50 (SK-HEP1): 4.15
- pIC50 (SNU-638; Homo sapiens, SNU-638, 72 h): 4.68
- pIC50 (T47D; Homo sapiens, T47D, 72 h): 4.70
- pIC50 (HCT-15; Homo sapiens, HCT-15, 72 h): 4.30
- pIC50 (K562; Homo sapiens, K562, 72 h): 4.60
- pIC50 (A549 [1]; Homo sapiens, A549, 72 h): 4.68

Structure (SMILES): COc1cccc2c1C(=O)c1c(O)c3c(c(O)c1C2=O)C[C@@](O)(C(=O)CO)C[C@@H]3O[C@H]1C[C@H](N)[C@H](O)[C@H](C)O1 [DOXORUBICIN]
- pIC50 (MDA-MB-231): 6.70
- pIC50 (SK-HEP1): 7.00
- pIC50 (SNU-638; Homo sapiens, SNU-638, 72 h): 7.15
- pIC50 (T47D; Homo sapiens, T47D, 72 h): 7.00
- pIC50 (HCT-15; Homo sapiens, HCT-15, 72 h): 6.22
- pIC50 (A549 [1]; Homo sapiens, A549, 72 h): 7.00

Structure (SMILES): C/C=C(\C)C(=O)O[C@H]1c2cc(OC)c(OC)c(OC)c2-c2c(cc3c(c2O)OCO3)C[C@H](C)[C@]1(C)O [SCHISANTHERIN C]
- Activity (A549 [2]): 65.3%
- Activity (A549 [3]): 75%
- Activity (A549 [4]): 31.8%
- Activity (A549 [5]): 31.6%
- Activity (A549 [6]): 26%
- Activity (A549 [7]): 18.8%
- Activity (A549 [8]): 8.2%
- Activity (A549 [9]): 18.1%
- Activity (A549 [10]): 18%
- Activity (A549 [11]): 16.2%
- Activity (A549 [12]): 15.9%
- Activity (A549 [13]): 10.8%
- Activity (A549 [14]): 0.6%
- Activity (A549 [15]): 1.5%
- Activity (A549 [16]): 0.6%
- Activity (A549 [17]): 1.1%
- Activity (A549 [18]): 2.5%
- Activity (A549 [19]): inactive
- Activity (A549 [20]): inactive
- Activity (A549 [21]): inactive
- Activity (A549 [22]): inactive
- Activity (A549 [23]): Active
- Activity (A549 [24]): Active
- pIC50 (MDA-MB-231): 4.47
- pIC50 (SK-HEP1): 4.70
- pIC50 (SNU-638; Homo sapiens, SNU-638, 72 h): 4.82
- pIC50 (T47D; Homo sapiens, T47D, 72 h): 4.58
- pIC50 (HCT-15; Homo sapiens, HCT-15, 72 h): 5.25
- pIC50 (K562; Homo sapiens, K562, 72 h): 4.95
- pIC50 (A549 [1]; Homo sapiens, A549, 72 h): 5.25
- Activity (A549 [25]): 50.1%
- Activity (A549 [26]): 50.4%
- Activity (A549 [27]): 57.9%

Structure (SMILES): COc1cc2c(c(OC)c1OC)-c1c(cc3c(c1OC)OCO3)C[C@H](C)[C@H](C)C2 (stereo in doubt; form 2) [WUWEIZISU B]
- pIC50 (MDA-MB-231): < 4.00
- pIC50 (SK-HEP1): < 4.00
- pIC50 (SNU-638; snu-638): < 4.00
- pIC50 (T47D; t47d): < 4.00
- pIC50 (HCT-15; hct-15): 4.06
- pIC50 (K562; k562): 4.20
- pIC50 (A549 [1]; a549): 4.06

Structure (SMILES): COc1cc2c(c(OC)c1OC)-c1c(cc(OC)c(OC)c1OC)C[C@H](C)[C@H](C)C2 [SCHISANDRIN A]
- pIC50 (MDA-MB-231): < 4.00
- pIC50 (SK-HEP1): 4.38
- pIC50 (SNU-638; Homo sapiens, SNU-638, 72 h): 4.27
- pIC50 (T47D; Homo sapiens, T47D, 72 h): 4.40
- pIC50 (HCT-15; Homo sapiens, HCT-15, 72 h): < 4.00
- pIC50 (K562; Homo sapiens, K562, 72 h): < 4.00
- pIC50 (A549 [1]; Homo sapiens, A549, 72 h): < 4.00

Structure (SMILES): COc1cc2c(c(OC)c1OC)-c1c(cc3c(c1OC)OCO3)C[C@H](C)[C@](C)(O)C2 [GOMISIN A]
- pIC50 (MDA-MB-231): < 4.00
- pIC50 (SK-HEP1): < 4.00
- pIC50 (SNU-638; Homo sapiens, SNU-638, 72 h): 4.04
- pIC50 (T47D; Homo sapiens, T47D, 72 h): < 4.00
- pIC50 (HCT-15; Homo sapiens, HCT-15, 72 h): < 4.00
- pIC50 (K562; Homo sapiens, K562, 72 h): < 4.00
- pIC50 (A549 [1]; Homo sapiens, A549, 72 h): 4.08

Structure (SMILES): COc1c2c(cc3c1-c1c(cc4c(c1OC)OCO4)C[C@H](C)[C@H](C)C3)OCO2 [SCHISANDRIN C]
- pIC50 (MDA-MB-231): < 4.00
- pIC50 (SK-HEP1): < 4.00
- pIC50 (SNU-638; Homo sapiens, SNU-638, 72 h): < 4.00
- pIC50 (T47D; Homo sapiens, T47D, 72 h): < 4.00
- pIC50 (HCT-15; Homo sapiens, HCT-15, 72 h): < 4.00
- pIC50 (K562; Homo sapiens, K562, 72 h): < 4.00
- pIC50 (A549 [1]; Homo sapiens, A549, 72 h): < 4.00

Structure (SMILES): COc1cc2c(c(OC)c1OC)-c1c(cc3c(c1OC)OCO3)C[C@H](C)[C@H](C)C2 (stereo in doubt; form 1) [WUWEIZISU B]
- pIC50 (SNU-638; snu-638): 4.64
- pIC50 (T47D; t47d): 4.72
- pIC50 (HCT-15; hct-15): 4.85
- pIC50 (K562; k562): 4.66
- pIC50 (A549 [1]; a549): 4.68

Structure (SMILES): C/C=C(\C)C(=O)O[C@H]1c2cc(OC)c(OC)c(OC)c2-c2c(cc3c(c2OC)OCO3)C[C@H](C)[C@]1(C)O [GOMISIN B]
- pIC50 (MDA-MB-231): < 4.00
- pIC50 (SK-HEP1): < 4.00
- pIC50 (SNU-638; Homo sapiens, SNU-638, 72 h): < 4.00
- pIC50 (T47D; Homo sapiens, T47D, 72 h): < 4.00
- pIC50 (HCT-15; Homo sapiens, HCT-15, 72 h): < 4.00
- pIC50 (K562; Homo sapiens, K562, 72 h): < 4.00
- pIC50 (A549 [1]; Homo sapiens, A549, 72 h): < 4.00
